Measured values published in the M2OR odorant receptor database.
Changes are numbered by the printed parent chain.

Legend:
Settings in all cases: stereoisomer not certain
[1] = target: T1, OR52N4 (Homo sapiens) (UniProt Q8NGI2)
T1 sequence (whole entry): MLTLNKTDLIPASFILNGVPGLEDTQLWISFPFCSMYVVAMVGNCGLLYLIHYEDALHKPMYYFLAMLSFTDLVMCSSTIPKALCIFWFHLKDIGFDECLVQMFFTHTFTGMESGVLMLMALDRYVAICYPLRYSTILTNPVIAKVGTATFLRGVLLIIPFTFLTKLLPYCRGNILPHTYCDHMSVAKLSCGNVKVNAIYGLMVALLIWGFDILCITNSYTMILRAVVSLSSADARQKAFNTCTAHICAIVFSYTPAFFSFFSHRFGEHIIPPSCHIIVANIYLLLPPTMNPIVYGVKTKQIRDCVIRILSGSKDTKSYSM
Outline: (§1)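 Transient luciferase assays in mammalian cell lines were common, though methods varied by source. The values come from published papers and their supplementary material, with extra details from the original authors when needed. Responsive refers to a measured signal the original authors judged statistically different from baseline, and non-responsive (inactive) to the remainder.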

[2] = target: T2, OR52N5 (Homo sapiens) (UniProt Q8NH56)
T2 sequence (whole entry): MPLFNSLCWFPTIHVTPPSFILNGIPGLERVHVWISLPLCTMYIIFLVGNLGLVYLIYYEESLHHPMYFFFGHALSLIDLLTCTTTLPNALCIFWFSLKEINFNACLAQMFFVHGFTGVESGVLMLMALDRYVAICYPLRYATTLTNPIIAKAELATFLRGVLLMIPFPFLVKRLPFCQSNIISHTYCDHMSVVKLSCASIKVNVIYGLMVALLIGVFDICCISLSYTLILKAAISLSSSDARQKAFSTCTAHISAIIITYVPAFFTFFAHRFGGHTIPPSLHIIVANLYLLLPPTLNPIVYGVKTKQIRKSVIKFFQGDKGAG
Outline: as §1

[3] = target: T3, OR52R1 (Homo sapiens) (UniProt Q8NGF1)
T3 sequence (whole entry): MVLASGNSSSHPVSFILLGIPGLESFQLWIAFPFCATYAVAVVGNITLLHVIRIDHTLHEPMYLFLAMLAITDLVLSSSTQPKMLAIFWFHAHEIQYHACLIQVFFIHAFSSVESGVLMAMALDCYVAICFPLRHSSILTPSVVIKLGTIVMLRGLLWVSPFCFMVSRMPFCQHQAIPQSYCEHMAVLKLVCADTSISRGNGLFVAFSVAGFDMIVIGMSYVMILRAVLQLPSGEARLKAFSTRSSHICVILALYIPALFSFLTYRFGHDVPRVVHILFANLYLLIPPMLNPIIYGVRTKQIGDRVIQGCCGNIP
Outline: as §1

[4] = target: T4, OR52W1 (Homo sapiens) (UniProt Q6IF63)
T4 sequence (whole entry): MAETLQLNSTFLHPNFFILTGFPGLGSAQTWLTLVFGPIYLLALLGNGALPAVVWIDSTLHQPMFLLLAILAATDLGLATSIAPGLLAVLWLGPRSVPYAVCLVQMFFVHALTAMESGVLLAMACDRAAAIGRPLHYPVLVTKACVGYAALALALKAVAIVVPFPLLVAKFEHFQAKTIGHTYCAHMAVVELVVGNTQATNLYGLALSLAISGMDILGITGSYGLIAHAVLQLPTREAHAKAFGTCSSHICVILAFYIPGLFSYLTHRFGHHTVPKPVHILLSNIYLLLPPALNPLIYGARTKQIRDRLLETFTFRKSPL
Outline: as §1

[5] = target: T5, OR56A1 (Homo sapiens) (UniProt Q8NGH5)
T5 sequence (whole entry): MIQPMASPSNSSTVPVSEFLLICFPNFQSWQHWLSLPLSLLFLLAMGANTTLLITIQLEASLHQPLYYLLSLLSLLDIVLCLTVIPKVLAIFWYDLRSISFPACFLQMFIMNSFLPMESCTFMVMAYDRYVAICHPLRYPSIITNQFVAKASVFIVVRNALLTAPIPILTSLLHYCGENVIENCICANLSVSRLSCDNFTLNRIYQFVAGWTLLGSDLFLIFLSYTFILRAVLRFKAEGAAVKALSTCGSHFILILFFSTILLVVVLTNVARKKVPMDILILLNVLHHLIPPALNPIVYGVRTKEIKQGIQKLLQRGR
Outline: as §1

[6] = target: T6, OR56A3 (Homo sapiens) (UniProt Q8NH54)
T6 sequence (whole entry): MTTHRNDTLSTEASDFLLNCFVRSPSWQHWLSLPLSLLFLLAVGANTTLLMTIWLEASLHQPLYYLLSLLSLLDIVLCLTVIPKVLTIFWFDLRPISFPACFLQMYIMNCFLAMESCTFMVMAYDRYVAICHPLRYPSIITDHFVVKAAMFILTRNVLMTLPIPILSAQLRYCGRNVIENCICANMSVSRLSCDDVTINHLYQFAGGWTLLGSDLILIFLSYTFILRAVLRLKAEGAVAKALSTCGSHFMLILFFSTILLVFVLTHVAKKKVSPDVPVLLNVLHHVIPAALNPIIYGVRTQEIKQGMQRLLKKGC
Outline: as §1

[7] = target: T7, OR56A5 (Homo sapiens) (UniProt P0C7T3)
T7 sequence (whole entry): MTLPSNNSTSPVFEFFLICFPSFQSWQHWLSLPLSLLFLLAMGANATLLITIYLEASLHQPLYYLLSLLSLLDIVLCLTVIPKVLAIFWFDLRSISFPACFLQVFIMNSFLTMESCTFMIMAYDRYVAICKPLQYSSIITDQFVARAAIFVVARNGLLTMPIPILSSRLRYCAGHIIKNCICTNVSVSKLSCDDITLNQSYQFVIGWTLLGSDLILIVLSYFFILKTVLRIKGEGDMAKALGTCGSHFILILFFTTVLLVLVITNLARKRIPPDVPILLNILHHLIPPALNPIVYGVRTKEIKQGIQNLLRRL
Outline: as §1

[8] = target: T8, OR56B1 (Homo sapiens) (UniProt Q8NGI3)
T8 sequence (whole entry): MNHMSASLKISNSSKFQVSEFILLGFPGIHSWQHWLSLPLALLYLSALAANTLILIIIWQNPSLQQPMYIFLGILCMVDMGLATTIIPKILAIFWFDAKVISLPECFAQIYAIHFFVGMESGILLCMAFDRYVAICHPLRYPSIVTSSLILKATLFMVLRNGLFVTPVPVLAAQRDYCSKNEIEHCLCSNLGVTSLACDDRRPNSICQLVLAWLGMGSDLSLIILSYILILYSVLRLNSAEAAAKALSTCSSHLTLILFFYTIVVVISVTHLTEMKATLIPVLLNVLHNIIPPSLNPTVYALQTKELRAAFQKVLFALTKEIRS
Outline: as §1

[9] = target: T9, OR56B4 (Homo sapiens) (UniProt Q8NH76)
T9 sequence (whole entry): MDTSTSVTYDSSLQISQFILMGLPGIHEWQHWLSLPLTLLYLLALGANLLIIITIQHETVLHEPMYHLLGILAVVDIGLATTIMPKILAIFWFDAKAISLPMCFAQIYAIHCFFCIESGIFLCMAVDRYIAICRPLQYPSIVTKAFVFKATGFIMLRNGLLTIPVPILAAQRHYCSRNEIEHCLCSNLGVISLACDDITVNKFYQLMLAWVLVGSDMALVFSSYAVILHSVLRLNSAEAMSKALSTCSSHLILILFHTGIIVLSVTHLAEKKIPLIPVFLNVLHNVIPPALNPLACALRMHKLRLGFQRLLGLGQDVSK
Outline: as §1

[10] = target: T10, OR5A1 (Homo sapiens) (UniProt Q8NGJ0)
T10 sequence (whole entry): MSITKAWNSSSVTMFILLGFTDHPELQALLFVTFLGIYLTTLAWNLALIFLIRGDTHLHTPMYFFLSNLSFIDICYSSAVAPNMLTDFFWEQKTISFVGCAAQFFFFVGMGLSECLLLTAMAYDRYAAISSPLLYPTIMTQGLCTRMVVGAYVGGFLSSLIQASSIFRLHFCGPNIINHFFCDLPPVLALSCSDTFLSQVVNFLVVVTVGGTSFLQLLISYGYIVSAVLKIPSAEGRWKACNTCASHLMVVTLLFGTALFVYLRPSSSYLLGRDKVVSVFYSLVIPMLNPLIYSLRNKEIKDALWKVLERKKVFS
Outline: as §1

[11] = system: T11, OR5A1 D183N
T11 sequence (whole entry): T10 sequence (whole entry) with D183N
Outline: as §1

[12] = target: T12, OR5A2 (Homo sapiens) (UniProt Q8NGI9)
T12 sequence (whole entry): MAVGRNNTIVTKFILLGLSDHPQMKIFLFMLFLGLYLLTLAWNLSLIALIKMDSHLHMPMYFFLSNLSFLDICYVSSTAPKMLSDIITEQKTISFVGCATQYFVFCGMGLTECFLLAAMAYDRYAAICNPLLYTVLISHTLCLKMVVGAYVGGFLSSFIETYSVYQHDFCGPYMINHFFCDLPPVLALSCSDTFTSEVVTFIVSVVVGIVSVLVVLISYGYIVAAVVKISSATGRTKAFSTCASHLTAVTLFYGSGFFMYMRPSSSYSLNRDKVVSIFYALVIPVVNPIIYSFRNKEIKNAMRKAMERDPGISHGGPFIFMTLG
Outline: as §1

[13] = target: T13, OR5AC2 (Homo sapiens) (UniProt Q9NZP5)
T13 sequence (whole entry): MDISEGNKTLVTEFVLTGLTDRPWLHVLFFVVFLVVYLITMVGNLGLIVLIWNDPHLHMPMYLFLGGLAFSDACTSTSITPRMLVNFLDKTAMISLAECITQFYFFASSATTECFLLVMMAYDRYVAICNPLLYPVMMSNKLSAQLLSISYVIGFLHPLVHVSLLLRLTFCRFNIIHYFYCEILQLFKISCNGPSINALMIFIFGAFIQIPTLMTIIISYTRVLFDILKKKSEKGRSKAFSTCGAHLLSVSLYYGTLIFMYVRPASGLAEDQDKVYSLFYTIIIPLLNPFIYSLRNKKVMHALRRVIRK
Outline: as §1

[14] = target: T14, OR5AK2 (Homo sapiens) (UniProt Q8NH90)
T14 sequence (whole entry): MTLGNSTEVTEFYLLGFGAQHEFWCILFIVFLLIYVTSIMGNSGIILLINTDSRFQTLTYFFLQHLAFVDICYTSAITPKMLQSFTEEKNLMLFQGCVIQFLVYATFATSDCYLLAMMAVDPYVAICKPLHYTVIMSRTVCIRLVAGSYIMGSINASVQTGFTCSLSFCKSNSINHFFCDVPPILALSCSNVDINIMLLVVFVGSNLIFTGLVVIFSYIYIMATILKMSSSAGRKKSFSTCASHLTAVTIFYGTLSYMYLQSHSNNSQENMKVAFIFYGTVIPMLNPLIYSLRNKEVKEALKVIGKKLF
Outline: as §1

[15] = target: T15, OR5AN1 (Homo sapiens) (UniProt Q8NGI8)
T15 sequence (whole entry): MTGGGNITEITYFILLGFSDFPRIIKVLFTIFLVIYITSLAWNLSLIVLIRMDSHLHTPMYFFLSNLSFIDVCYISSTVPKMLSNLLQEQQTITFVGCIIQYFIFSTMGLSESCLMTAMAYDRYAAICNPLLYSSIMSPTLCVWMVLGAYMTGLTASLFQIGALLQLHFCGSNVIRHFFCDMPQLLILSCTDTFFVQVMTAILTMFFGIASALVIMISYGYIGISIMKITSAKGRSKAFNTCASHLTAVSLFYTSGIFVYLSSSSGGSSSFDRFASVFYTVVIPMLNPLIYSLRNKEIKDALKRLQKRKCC
Outline: as §1

[16] = target: T16, OR5AP2 (Homo sapiens) (UniProt Q8NGF4)
T16 sequence (whole entry): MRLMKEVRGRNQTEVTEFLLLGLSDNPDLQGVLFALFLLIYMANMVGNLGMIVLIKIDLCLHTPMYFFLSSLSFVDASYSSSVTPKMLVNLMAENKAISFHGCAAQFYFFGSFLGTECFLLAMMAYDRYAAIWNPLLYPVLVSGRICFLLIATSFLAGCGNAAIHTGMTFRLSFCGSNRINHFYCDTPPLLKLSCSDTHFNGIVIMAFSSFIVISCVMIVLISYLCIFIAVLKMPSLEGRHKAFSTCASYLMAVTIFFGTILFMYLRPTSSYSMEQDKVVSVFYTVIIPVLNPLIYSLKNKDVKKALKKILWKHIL
Outline: as §1

[17] = target: OR52Z1P (Homo sapiens) (UniProt P0C646)
Sequence of OR52Z1P (Homo sapiens) (P0C646 whole entry): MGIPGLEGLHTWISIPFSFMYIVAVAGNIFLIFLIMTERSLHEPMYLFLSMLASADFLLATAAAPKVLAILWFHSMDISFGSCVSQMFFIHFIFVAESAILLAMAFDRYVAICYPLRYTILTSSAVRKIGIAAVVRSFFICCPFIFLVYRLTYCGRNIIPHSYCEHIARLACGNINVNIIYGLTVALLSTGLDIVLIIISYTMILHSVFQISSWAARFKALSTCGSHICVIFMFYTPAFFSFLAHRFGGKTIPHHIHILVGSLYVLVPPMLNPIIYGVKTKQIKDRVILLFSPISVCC
Outline: as §1

[18] = target: T17, OR56A4 (Homo sapiens) (UniProt Q8NGH8)
T17 sequence (whole entry): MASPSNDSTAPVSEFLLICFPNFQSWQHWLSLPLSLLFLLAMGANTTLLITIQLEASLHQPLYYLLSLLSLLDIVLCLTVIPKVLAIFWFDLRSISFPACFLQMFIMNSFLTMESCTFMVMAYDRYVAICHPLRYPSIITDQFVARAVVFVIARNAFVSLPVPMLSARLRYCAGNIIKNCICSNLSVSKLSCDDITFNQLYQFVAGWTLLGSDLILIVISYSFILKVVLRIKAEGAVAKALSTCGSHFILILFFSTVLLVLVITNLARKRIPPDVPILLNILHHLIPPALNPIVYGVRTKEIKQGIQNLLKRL
Outline: as §1

[19] = target: OR5AC1 (Homo sapiens) (UniProt P0C628)
Sequence of OR5AC1 (Homo sapiens) (P0C628 whole entry): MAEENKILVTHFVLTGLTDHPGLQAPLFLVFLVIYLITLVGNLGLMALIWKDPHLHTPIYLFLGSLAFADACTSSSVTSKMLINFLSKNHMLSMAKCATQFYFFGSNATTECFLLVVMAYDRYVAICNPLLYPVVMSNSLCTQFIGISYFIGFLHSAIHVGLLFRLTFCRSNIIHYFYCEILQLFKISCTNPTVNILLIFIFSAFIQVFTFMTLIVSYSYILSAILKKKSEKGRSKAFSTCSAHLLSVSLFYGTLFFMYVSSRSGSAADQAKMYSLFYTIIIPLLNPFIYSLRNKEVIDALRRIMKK
Outline: as §1

[20] = target: OR5AL1 (Homo sapiens) (UniProt P0C617)
Sequence of OR5AL1 (Homo sapiens) (P0C617 whole entry): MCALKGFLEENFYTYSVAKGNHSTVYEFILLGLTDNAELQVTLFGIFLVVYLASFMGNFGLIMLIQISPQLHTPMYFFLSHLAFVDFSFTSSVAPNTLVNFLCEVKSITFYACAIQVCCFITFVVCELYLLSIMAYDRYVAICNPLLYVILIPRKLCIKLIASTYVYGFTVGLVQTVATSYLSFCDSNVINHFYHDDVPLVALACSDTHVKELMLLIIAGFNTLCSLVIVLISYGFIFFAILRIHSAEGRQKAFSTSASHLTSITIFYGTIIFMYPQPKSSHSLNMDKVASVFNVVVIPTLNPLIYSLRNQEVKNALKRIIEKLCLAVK
Outline: as §1

For `CCCC(S)CCOC(C)=O` (stereo unspecified), the “odorant receptor agonist call” value [1] was “inactive”, the “odorant receptor agonist call” value [2] was “inactive” and the “odorant receptor agonist call” value [3] was “inactive”. The “odorant receptor agonist call” value [4] was “inactive”, the “odorant receptor agonist call” value [5] was “inactive” and the “odorant receptor agonist call” value [6] was “inactive”. For the same compound, the “odorant receptor agonist call” value [7] was “inactive”, the “odorant receptor agonist call” value [8] was “inactive” and the “odorant receptor agonist call” value [9] was “inactive”. The “odorant receptor agonist call” value [10] was “inactive”, the “odorant receptor agonist call” value [11] was “inactive” and the “odorant receptor agonist call” value [12] was “inactive”. For the same compound, the “odorant receptor agonist call” value [13] was “inactive”, the “odorant receptor agonist call” value [14] was “inactive” and the “odorant receptor agonist call” value [15] was “inactive”. For the same compound, the “odorant receptor agonist call” value [16] was “inactive”.
With `CC1CC(C)(c2ccccc2)CO1` (stereo unspecified) the “odorant receptor agonist call” value [13] was “inactive”.
`CC1CCCCCCCCCCCCC(=O)C1` (stereo unspecified) was tested, and the “odorant receptor agonist call” value [1] was “inactive”, the “odorant receptor agonist call” value [2] was “inactive” and the “odorant receptor agonist call” value [3] was “inactive”. For the same compound, the “odorant receptor agonist call” value [4] was “inactive”, the “odorant receptor agonist call” value [17] was “inactive” and the “odorant receptor agonist call” value [5] was “inactive”. For the same compound, the “odorant receptor agonist call” value [6] was “inactive”, the “odorant receptor agonist call” value [18] was “inactive” and the “odorant receptor agonist call” value [7] was “inactive”. For the same compound, the “odorant receptor agonist call” value [8] was “inactive”, the “odorant receptor agonist call” value [9] was “inactive” and the “odorant receptor agonist call” value [10] was “inactive”. The “odorant receptor agonist call” value [12] was “inactive”, the “odorant receptor agonist call” value [19] was “inactive” and the “odorant receptor agonist call” value [13] was “inactive”. The “odorant receptor agonist call” value [14] was “inactive”, the “odorant receptor agonist call” value [20] was “inactive” and the “odorant receptor agonist call” value [15] was “active”. The “odorant receptor agonist call” value [16] was “inactive”.
